Data taken from ChEMBL document CHEMBL4392833, “Thiazolyl-pyrazole derivatives as potential antimycobacterial agents” (Bioorg Med Chem Lett, 2019).

How the values were obtained:
[1] = test system: Mycobacterium tuberculosis variant bovis; test: Antitubercular activity against dormant stage of Mycobacterium bovis BCG ATCC 35743 after 12 days by nitrate reductase assay; format: functional, organism-based; details: BCG str. ATCC 35743, 288 h
[2] = test system: Mycobacterium tuberculosis variant bovis; test: Antitubercular activity against dormant stage of Mycobacterium bovis BCG ATCC 35743 by two fold dilution technique; format: functional; details: BCG str. ATCC 35743
Outline: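 MIC against dormant-stage bacilli, read out by XTT reduction menadione assay (XRMA), with rifampicin MIC determined the same way as reference.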

[3] = test system: Mycobacterium tuberculosis variant bovis; test: Antitubercular activity against dormant stage of Mycobacterium bovis BCG ATCC 35743 assessed as growth inhibition at 30 ug/ml after 12 days by nitrate reductase assay relative to control; format: functional; details: BCG str. ATCC 35743, 288 h
[4] = test system: Mycobacterium tuberculosis variant bovis; test: Antitubercular activity against dormant stage of Mycobacterium bovis BCG ATCC 35743 assessed as growth inhibition at 10 ug/ml after 12 days by nitrate reductase assay relative to control; format: functional; details: BCG str. ATCC 35743, 288 h
[5] = test system: Mycobacterium tuberculosis variant bovis; test: Antitubercular activity against dormant stage of Mycobacterium bovis BCG ATCC 35743 assessed as growth inhibition at 3 ug/ml after 12 days by nitrate reductase assay relative to control; format: functional; details: BCG str. ATCC 35743, 288 h
[6] = test system: Mycobacterium tuberculosis variant bovis; test: Potency index, ratio of rifampicin MIC to test compound MIC for dormant stage of Mycobacterium bovis BCG ATCC 35743; format: functional, BCG str. ATCC 35743

Row | SMILES | IC50 [1] | MIC90 [2] | inhibition at 30 µg/mL [3] [%] | inhibition at 10 µg/mL [4] [%] | inhibition at 3 µg/mL [5] [%] | Ratio [6]
1 | Cc1nc(C)c(-c2nn(-c3ccc(F)cc3)cc2C2CC(c3cc(Cl)ccc3O)=NN2)s1 (stereo not drawn) | 2.48 µM | 1.54 µM | 99.7 | 99.7 | 99.2 | 
2 | CO[C@H]1/C=C/O[C@@]2(C)Oc3c(C)c(O)c4c(O)c(c(/C=N/N5CCN(C)CC5)c(O)c4c3C2=O)NC(=O)/C(C)=C\C=C\[C@H](C)[C@H](O)[C@@H](C)[C@@H](O)[C@@H](C)[C@H](OC(C)=O)[C@@H]1C [RIFAMPIN] | 0.91 µM | 0.98 µM |  |  |  | 
3 | Cc1nc(C)c(-c2nn(-c3ccc(F)cc3)cc2-c2cc(=O)c3cc(Cl)c(C)cc3o2)s1 | 3.69 µM | 2.85 µM | 98.2 | 98.9 | 99.7 | 
4 | Cc1ccc(O)c(C(=O)/C=C/c2cn(-c3ccc(F)cc3)nc2-c2sc(C)nc2C)c1 | 1.59 µM | 16.2 µM | 96.9 | 85.2 | 60.9 | 
5 | Cc1ccc(O)c(C2=NNC(c3cn(-c4ccc(F)cc4)nc3-c3sc(C)nc3C)C2)c1 (stereo not drawn) | 46.4 µM | 63.1 µM | 97.5 | 82.7 | 33 | 
6 | Cc1nc(C)c(-c2nn(-c3ccc(F)cc3)cc2C2CC(c3cc(Cl)c(C)cc3O)=NN2)s1 (stereo not drawn) | 9.65 µM | 4.77 µM | 98.5 | 89.7 | 69.6 | 
7 | Cc1ccc2oc(-c3cn(-c4ccc(F)cc4)nc3-c3sc(C)nc3C)cc(=O)c2c1 | 5.89 µM | 1.18 µM | 95.6 | 96.6 | 97.6 | 
8 | Cc1nc(C)c(-c2nn(-c3ccc(F)cc3)cc2C2CC(c3c(O)cc(C)c(Cl)c3C)=NN2)s1 (stereo not drawn) | 5.04 µM | 4.55 µM | 98.4 | 98 | 89 | 
9 | Cc1nc(C)c(-c2nn(-c3ccc(F)cc3)cc2/C=C/C(=O)c2cc(Cl)ccc2O)s1 | > 30 µg/mL | > 30 µg/mL | 19.6 | 5.45 | 5.71 | 
10 | Cc1nc(C)c(-c2nn(-c3ccc(F)cc3)cc2/C=C/C(=O)c2cc(Cl)cc(Cl)c2O)s1 | > 30 µg/mL | > 30 µg/mL | 29.8 | 10.1 | 8.72 | 
11 | Cc1nc(C)c(-c2nn(-c3ccc(F)cc3)cc2/C=C/C(=O)c2cc(Br)ccc2O)s1 | > 30 µg/mL | > 30 µg/mL | 19.2 | 16.4 | 5.7 | 
12 | Cc1nc(C)c(-c2nn(-c3ccc(F)cc3)cc2/C=C/C(=O)c2c(O)cc(C)c(Cl)c2C)s1 | > 30 µg/mL | > 30 µg/mL | 9.91 | 4.19 | 8.39 | 
13 | Cc1nc(C)c(-c2nn(-c3ccc(F)cc3)cc2/C=C/C(=O)c2cc(Cl)c(C)cc2O)s1 | 0.79 µM | 6.85 µM | 97.2 | 52.8 | 8.47 | 
14 | Cc1nc(C)c(-c2nn(-c3ccc(F)cc3)cc2C2CC(c3cc(Br)ccc3O)=NN2)s1 (stereo not drawn) | 5.79 µM | 0.39 µM | 99.5 | 98.7 | 96.2 | 4
